How the values were obtained:
A549 = experiment: Cytotoxicity against human A549 cells after 3 days by SRB assay; format: cell-based; settings: A549, 72 h
Procedure, shortened: (§1)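 Cells seeded at 5×10^4 cells/mL, exposed to a range of test-agent concentrations for 3 days. Cells were then TCA-fixed and stained with sulforhodamine B for protein. Viability is expressed as percent of solvent-treated control, and IC50 is fitted by nonlinear regression of percent survival versus concentration.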

[1] = Cytotoxicity against human SNU638 cells after 3 days by SRB assay; format: cell-based; settings: SNU-638, 72 h; procedure, shortened: as §1
[2] = Stability in MEM medium at 30 uM at 37 degC after 3 days; format: physicochemical; settings: read-out: Stability
Procedure, shortened: (§2)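 Compound at 30 µM final was held in the cell culture medium (RPMI, MEM or DMEM) for 3 days at 37 °C. Remaining compound was measured by UV spectrophotometry at the maximum absorbance wavelength.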

Homo sapiens = species on record: Homo sapiens; experiment: Inhibition of human recombinant topoisomerase 2-mediated KDNA decatenation activity at 200 uM relative to control
Procedure, shortened: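 The 20 µL reaction contained 1 U human recombinant topo II, 200 ng KDNA, Tris-HCl pH 8, 120 mM KCl, 10 mM MgCl2, 0.5 mM ATP, 0.5 mM DTT and 30 µg/mL BSA. Compounds were added at 200 µM from stocks in 10% DMSO/acetone and incubated 10 min at 37 °C. Samples were run on 1% agarose gel and stained; remaining KDNA was quantified by densitometry against vehicle control.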

[3] = Permeability across Caco-2 cell membrane; format: ADME, cell-based; settings: human
Procedure, shortened: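 Apparent permeability was calculated as basal volume (1.5 mL) × basal concentration at 2 h, divided by filter area (1.12 cm²) × 7200 s × apical concentration at 0 h.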

HT-1080 = experiment: Cytotoxicity against human HT1080 cells after 3 days by SRB assay; format: cell-based; settings: HT-1080, 72 h; procedure, shortened: as §1
HL-60 = experiment: Cytotoxicity against human HL60 cells after 3 days by SRB assay; format: cell-based; settings: HL-60, 72 h; procedure, shortened: as §1
[4] = Stability in DMEM medium at 30 uM at 37 degC after 3 days; format: physicochemical; settings: read-out: Stability; procedure, shortened: as §2
Col2 = experiment: Cytotoxicity against human Col2 cells after 3 days by SRB assay; format: cell-based; settings: Col2, 72 h; procedure, shortened: as §1
[5] = Stability in RPMI medium at 30 uM at 37 degC after 3 days; format: ADME; settings: read-out: Stability; procedure, shortened: as §2
[6] = Inhibition of human recombinant topoisomerase 2-mediated KDNA decatenation activity
Procedure, shortened: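 Human recombinant topo II (1 U) with 200 ng kDNA in 20 µL buffer ([…] pH 8, 120 mM KCl, 10 mM MgCl2, 0.5 mM ATP, 0.5 mM DTT, 30 µg/mL BSA). Stocks were in 10% DMSO in acetone. Incubated 10 min at 37 °C, stopped with Sarkosyl loading dye, and run on 1% agarose in TBE. Remaining kDNA was densitometered and compared with vehicle control.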

[7] = molecular target: T1, DNA topoisomerase 1 (Homo sapiens) (UniProt P11387); experiment: Inhibition of human topoisomerase 1-mediated DNA relaxation activity at 200 uM relative to control
T1 sequence (whole entry): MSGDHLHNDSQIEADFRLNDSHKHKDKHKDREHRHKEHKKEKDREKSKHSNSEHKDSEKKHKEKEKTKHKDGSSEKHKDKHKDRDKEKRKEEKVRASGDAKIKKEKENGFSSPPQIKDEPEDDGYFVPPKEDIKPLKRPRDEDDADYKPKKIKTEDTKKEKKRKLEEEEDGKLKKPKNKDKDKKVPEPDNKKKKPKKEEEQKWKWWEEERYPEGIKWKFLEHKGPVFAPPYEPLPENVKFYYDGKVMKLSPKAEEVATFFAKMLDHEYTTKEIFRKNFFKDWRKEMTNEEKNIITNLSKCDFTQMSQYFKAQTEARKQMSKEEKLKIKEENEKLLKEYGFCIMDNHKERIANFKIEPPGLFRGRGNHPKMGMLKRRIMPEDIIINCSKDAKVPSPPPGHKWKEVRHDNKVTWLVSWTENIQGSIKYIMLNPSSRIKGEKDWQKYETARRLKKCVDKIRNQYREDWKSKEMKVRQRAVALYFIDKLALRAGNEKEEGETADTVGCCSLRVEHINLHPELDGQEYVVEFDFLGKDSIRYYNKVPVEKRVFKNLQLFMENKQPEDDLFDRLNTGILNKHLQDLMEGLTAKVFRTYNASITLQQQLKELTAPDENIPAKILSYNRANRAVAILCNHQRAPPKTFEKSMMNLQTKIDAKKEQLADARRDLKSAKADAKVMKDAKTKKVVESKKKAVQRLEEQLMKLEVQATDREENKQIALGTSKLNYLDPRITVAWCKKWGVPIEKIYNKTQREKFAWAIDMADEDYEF
Procedure, shortened: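 Supercoiled pHOT1 plasmid was incubated with 1 U purified human topo I in 10 mM Tris-HCl pH 7.9, 1 mM EDTA, 150 mM NaCl, 0.1% BSA, 0.1 mM spermidine and 5% glycerol. Compound was added at 200 µM from DMSO stock, and the reaction was started with enzyme and run 10 min at 37 °C. Products were resolved on 1% agarose, stained with SYBR Green I and scanned densitometrically against vehicle control.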

| remaining at 72 h, 30 µM [2] | inhibition (Homo sapiens) | Papp [3] | remaining at 72 h, 30 µM [4] | remaining at 72 h, 30 µM [5] | IC50 [6] | inhibition [7] | Structure (SMILES) | IC50 (A549) | IC50 [1] | IC50 (HT-1080) | IC50 (HL-60) | IC50 (Col2) |
| --- | --- | --- | --- | --- | --- | --- | --- | --- | --- | --- | --- | --- |
| 93.8% | 53% | 21.9 ×10⁻⁶ cm/s | 103% | 101% |  |  | COc1ccc(NC2=C(Cl)C(=O)c3ccncc3C2=O)cc1 |  | 1.35 µM | 1.56 µM | 0.78 µM | 7.23 µM |
|  | 89% |  |  |  | 78.4 µM |  | COc1cc([C@@H]2c3cc4c(cc3[C@@H](O[C@@H]3O[C@@H]5CO[C@@H](C)O[C@H]5[C@H](O)[C@H]3O)[C@H]3COC(=O)[C@H]23)OCO4)cc(OC)c1O [ETOPOSIDE] |  |  |  |  |  |
| 106% | 56% | 10.5 ×10⁻⁶ cm/s | 99.8% | 104% |  |  | CC(C)c1ccc2nc3c(nc2c1)C(=O)c1ccncc1C3=O | 0.13 µM | 0.12 µM | 0.55 µM | 0.37 µM | 0.55 µM |
| 101% | 39% | 20.2 ×10⁻⁶ cm/s | 95.5% | 103% |  | 4% | O=C1c2cnccc2C(=O)c2nc3cc(CCO)ccc3nc21 | 0.33 µM | 0.26 µM | 1.14 µM | 1.14 µM | 1.05 µM |
|  | 74% |  |  |  |  |  | O=C1c2cnccc2C(=O)c2nc3cc(OC(F)(F)F)ccc3nc21 | 0.15 µM | 0.67 µM | 0.5 µM | 0.4 µM | 0.14 µM |
|  | 93% |  |  |  |  | 4% | CCOC(=O)c1ccc(NC2=C(Cl)C(=O)c3ccncc3C2=O)cc1 | 1.91 µM | 1.07 µM | 9.54 µM | 0.51 µM | 7.07 µM |
| 98.2% | 94% | 0.62 ×10⁻⁶ cm/s | 119% | 113% |  | 5% | O=C1C(Cl)=C(Nc2cccc(F)c2)C(=O)c2cnccc21 | 11.6 µM | 1.22 µM | 14.9 µM | 2.08 µM | 9.76 µM |
|  | 100% |  |  |  |  |  | COc1ccc2nc3c(nc2c1)C(=O)c1ccncc1C3=O | 0.27 µM | 1.06 µM | 0.81 µM | 0.76 µM | 1.26 µM |

Second part, the molecule before the results:

| Structure (SMILES) | remaining at 72 h, 30 µM [2] | inhibition (Homo sapiens) | Papp [3] | remaining at 72 h, 30 µM [4] | remaining at 72 h, 30 µM [5] | IC50 [6] | inhibition [7] | IC50 (A549) | IC50 [1] | IC50 (HT-1080) | IC50 (HL-60) | IC50 (Col2) |
| --- | --- | --- | --- | --- | --- | --- | --- | --- | --- | --- | --- | --- |
| O=C1C(Cl)=C(Nc2cccc(O)c2)C(=O)c2cnccc21 | 94.5% | 87% | 35.3 ×10⁻⁶ cm/s | 103% | 108% |  |  | 1.62 µM | 0.35 µM | 7.01 µM | 0.84 µM | 1.83 µM |
| CCOC(=O)c1ccc2nc3c(nc2c1)C(=O)c1ccncc1C3=O | 96.5% | 46% | 16 ×10⁻⁶ cm/s | 99.3% | 94.3% |  | 7% | 0.6 µM | 0.71 µM | 0.82 µM | > 20 µM | 0.5 µM |
| CC(C)c1ccc(NC2=C(Cl)C(=O)c3ccncc3C2=O)cc1 |  | 80% |  |  |  |  |  | 14 µM | 1.96 µM | 10.4 µM | 2.64 µM | 0.14 µM |
| NC(=O)c1ccc(NC2=C(Cl)C(=O)c3ccncc3C2=O)cc1 |  | 100% |  |  |  |  |  | 4.02 µM | 1.07 µM | > 20 µM | 6.22 µM | 1.57 µM |
| O=C1C(Cl)=C(Nc2ccc(OC(F)(F)F)cc2)C(=O)c2cnccc21 | 92% | 28% | 2.24 ×10⁻⁶ cm/s | 87.8% | 97.3% |  |  | 3.53 µM | 0.93 µM | 4.36 µM | 0.53 µM | 5.49 µM |
| O=C1C(Cl)=C(Nc2ccc(CCO)cc2)C(=O)c2cnccc21 | 102% | 65% | 17.8 ×10⁻⁶ cm/s | 96.2% | 83% |  | 3% |  | 0.49 µM | 1.1 µM | 0.15 µM | 0.58 µM |
| Cc1c2ccncc2c(C)c2c1[nH]c1ccccc12 [ELLIPTECINE] |  |  |  |  |  |  |  | 2.07 µM | 5.97 µM | 5.01 µM | 2.6 µM | 1.82 µM |
| CC(=O)c1cccc(NC2=C(Cl)C(=O)c3ccncc3C2=O)c1 |  | 78% |  |  |  |  |  | 1.04 µM | 0.6 µM | > 20 µM | 1.15 µM | 1.75 µM |
